Data: ChEMBL document CHEMBL5724801, “EUbOPEN Chemogenomics Library - Multiplex” (2024)
Several values for one entry are separate records, joined by “and”; a condition that tells them apart may be missing. Identical values can stand only once.

Test system: U2OS
Assay: Multiplex assay against U2OS
Assay type: toxicity, cell-based
Details: human
In short: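 At seeding, live cells were stained with Hoechst33342, BioTracker Green Microtubule Cytoskeleton Dye, MitoTracker Red and Annexin V Alexa Fluor 680. After compound addition they were imaged on a CQ1 microscope at 37°C and 5% CO2, and CellPathfinder machine-learning gating sorted them into Hoechst high-intensity objects or normal cells, with normal cells further split into healthy, pyknosed or fragmented nuclei and pyknosed cells into mitotic or apoptotic. Tubulin, mitochondrial-mass and membrane-permeability phenotypes are given as per cents of cells with healthy nuclei.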

[1] = 12 h, 1 µM, compound concentration 1 uM
[2] = 12 h, 10 µM, compound concentration 10 uM
[3] = 24 h, 1 µM, compound concentration 1 uM
[4] = 24 h, 10 µM, compound concentration 10 uM
[5] = 48 h, 1 µM, compound concentration 1 uM
[6] = 48 h, 10 µM, compound concentration 10 uM

Cc1ccc(/C(=C\CN2CCCC2)c2ccccn2)cc1 [TRIPROLIDINE]
Population Apoptotic (%) [1]: 85%
Population Fragmented Nuclei (%) [1]: 29% and 18%
Population Healthy Nuclei (%) [1]: 61% and 70%
Population Hoechst High Intensity Objects (%) [1]: 2% and 3%
Population Membrane Permeable-Phenotype (%) [1]: 4% and 6%
Population Mitochondria Different-Phenotype (%) [1]: 2% and 1%
Population Mitotic Cells (%) [1]: 15% and 14%
Population Normal (%) [1]: 97% and 96%
Population Pyknosed Nuclei (%) [1]: 8% and 11%
Population Tubulin-Different-Phenotype (%) [1]: 1% and 5%
Total Cell Count [1]: 244 and 126
Population Apoptotic (%) [2]: 87% and 75%
Population Fragmented Nuclei (%) [2]: 25% and 15%
Population Healthy Nuclei (%) [2]: 64% and 77%
Population Hoechst High Intensity Objects (%) [2]: 3% and 0%
Population Membrane Permeable-Phenotype (%) [2]: 29% and 14%
Population Mitochondria Different-Phenotype (%) [2]: 23% and 18%
Population Mitotic Cells (%) [2]: 12% and 25%
Population Normal (%) [2]: 96% and 99%
Population Pyknosed Nuclei (%) [2]: 9% and 7%
Population Tubulin-Different-Phenotype (%) [2]: 24% and 15%
Total Cell Count [2]: 264 and 114
Population Apoptotic (%) [3]: 89% and 81%
Population Fragmented Nuclei (%) [3]: 23% and 20%
Population Healthy Nuclei (%) [3]: 66% and 68%
Population Hoechst High Intensity Objects (%) [3]: 1% and 4%
Population Membrane Permeable-Phenotype (%) [3]: 4% and 9%
Population Mitochondria Different-Phenotype (%) [3]: 3% and 6%
Population Mitotic Cells (%) [3]: 10% and 18%
Population Normal (%) [3]: 98% and 96%
Population Pyknosed Nuclei (%) [3]: 9% and 11%
Population Tubulin-Different-Phenotype (%) [3]: 2% and 5%
Total Cell Count [3]: 297 and 150
Population Apoptotic (%) [4]: 75% and 78%
Population Fragmented Nuclei (%) [4]: 27% and 19%
Population Healthy Nuclei (%) [4]: 62% and 70%
Population Hoechst High Intensity Objects (%) [4]: 2% and 1%
Population Membrane Permeable-Phenotype (%) [4]: 12% and 11%
Population Mitochondria Different-Phenotype (%) [4]: 15% and 13%
Population Mitotic Cells (%) [4]: 24% and 21%
Population Normal (%) [4]: 97% and 98%
Population Pyknosed Nuclei (%) [4]: 10% and 9%
Population Tubulin-Different-Phenotype (%) [4]: 8% and 6%
Total Cell Count [4]: 320 and 149
Population Apoptotic (%) [5]: 86% and 76%
Population Fragmented Nuclei (%) [5]: 17%
Population Healthy Nuclei (%) [5]: 73% and 75%
Population Hoechst High Intensity Objects (%) [5]: 2% and 3%
Population Membrane Permeable-Phenotype (%) [5]: 3% and 5%
Population Mitochondria Different-Phenotype (%) [5]: 3%
Population Mitotic Cells (%) [5]: 13% and 23%
Population Normal (%) [5]: 97% and 96%
Population Pyknosed Nuclei (%) [5]: 9% and 6%
Population Tubulin-Different-Phenotype (%) [5]: 3% and 4%
Total Cell Count [5]: 398 and 209
Population Apoptotic (%) [6]: 86% and 89%
Population Fragmented Nuclei (%) [6]: 24% and 15%
Population Healthy Nuclei (%) [6]: 65% and 74%
Population Hoechst High Intensity Objects (%) [6]: 2% and 4%
Population Membrane Permeable-Phenotype (%) [6]: 11% and 9%
Population Mitochondria Different-Phenotype (%) [6]: 8%
Population Mitotic Cells (%) [6]: 13% and 10%
Population Normal (%) [6]: 97% and 95%
Population Pyknosed Nuclei (%) [6]: 9%
Population Tubulin-Different-Phenotype (%) [6]: 7% and 6%
Total Cell Count [6]: 453 and 203

O=C1NC(NC23CC4CC(CC(C4)C2)C3)=N/C1=C\c1ccc2ncsc2c1
Population Apoptotic (%) [1]: 51.02% and 44.83%
Population Fragmented Nuclei (%) [1]: 17.88% and 22.19%
Population Healthy Nuclei (%) [1]: 75% and 69.66%
Population Hoechst High Intensity Objects (%) [1]: 0.86% and 0%
Population Membrane Permeable-Phenotype (%) [1]: 0.97% and 3.63%
Population Mitochondria Different-Phenotype (%) [1]: 0% and 3.23%
Population Mitotic Cells (%) [1]: 48.98% and 55.17%
Population Normal (%) [1]: 99.14% and 100%
Population Pyknosed Nuclei (%) [1]: 7.12% and 8.15%
Population Tubulin-Different-Phenotype (%) [1]: 0.58% and 2.82%
Total Cell Count [1]: 694 and 356
Population Apoptotic (%) [2]: 44.44% and 38.46%
Population Fragmented Nuclei (%) [2]: 64.07% and 81%
Population Healthy Nuclei (%) [2]: 21.59% and 11.58%
Population Membrane Permeable-Phenotype (%) [2]: 0.82% and 0%
Population Mitochondria Different-Phenotype (%) [2]: 0% and 1.41%
Population Mitotic Cells (%) [2]: 55.56% and 61.54%
Population Normal (%) [2]: 52.03% and 84.32%
Population Pyknosed Nuclei (%) [2]: 14.34% and 7.42%
Population Tubulin-Different-Phenotype (%) [2]: 0% and 1.41%
Total Cell Count [2]: 1086 and 1454
Population Apoptotic (%) [3]: 50% and 44.68%
Population Fragmented Nuclei (%) [3]: 19.28% and 20.63%
Population Healthy Nuclei (%) [3]: 75.17% and 67.96%
Population Hoechst High Intensity Objects (%) [3]: 0.69% and 0%
Population Membrane Permeable-Phenotype (%) [3]: 1.48% and 2.86%
Population Mitochondria Different-Phenotype (%) [3]: 0.37% and 5.71%
Population Mitotic Cells (%) [3]: 50% and 55.32%
Population Normal (%) [3]: 99.31% and 100%
Population Pyknosed Nuclei (%) [3]: 5.55% and 11.41%
Population Tubulin-Different-Phenotype (%) [3]: 2.03% and 2.86%
Total Cell Count [3]: 726 and 412
Population Apoptotic (%) [4]: 45.1% and 35.71%
Population Fragmented Nuclei (%) [4]: 58.49% and 84.85%
Population Healthy Nuclei (%) [4]: 17.9% and 8.37%
Population Membrane Permeable-Phenotype (%) [4]: 0%
Population Mitochondria Different-Phenotype (%) [4]: 0%
Population Mitotic Cells (%) [4]: 54.9% and 64.29%
Population Normal (%) [4]: 60.11% and 86.9%
Population Tubulin-Different-Phenotype (%) [4]: 0%
Total Cell Count [4]: 1078 and 1664
Population Apoptotic (%) [5]: 50% and 51.75%
Population Fragmented Nuclei (%) [5]: 22.08% and 20.53%
Population Healthy Nuclei (%) [5]: 72.6% and 58%
Population Hoechst High Intensity Objects (%) [5]: 3.35% and 1.12%
Population Membrane Permeable-Phenotype (%) [5]: 1.27% and 2.27%
Population Mitochondria Different-Phenotype (%) [5]: 0.32% and 9.42%
Population Mitotic Cells (%) [5]: 50% and 48.25%
Population Normal (%) [5]: 96.65% and 98.88%
Population Tubulin-Different-Phenotype (%) [5]: 2.23% and 2.6%
Total Cell Count [5]: 895 and 537
Population Apoptotic (%) [6]: 51.13% and 47.24%
Population Fragmented Nuclei (%) [6]: 58.82% and 85.02%
Population Healthy Nuclei (%) [6]: 12.73% and 6.82%
Population Hoechst High Intensity Objects (%) [6]: 31% and 15.76%
Population Membrane Permeable-Phenotype (%) [6]: 0% and 1.89%
Population Mitochondria Different-Phenotype (%) [6]: 0% and 0.94%
Population Mitotic Cells (%) [6]: 48.87% and 52.76%
Population Normal (%) [6]: 69% and 84.24%
Population Tubulin-Different-Phenotype (%) [6]: 0%
Total Cell Count [6]: 1355 and 1846

CCOC(=O)c1c(/C(C#N)=C\N)c2ccc(Cl)c(Cl)c2n1C
Population Apoptotic (%) [1]: 47.83% and 43.48%
Population Fragmented Nuclei (%) [1]: 0.85% and 4.7%
Population Healthy Nuclei (%) [1]: 89.38% and 79.87%
Population Hoechst High Intensity Objects (%) [1]: 0%
Population Membrane Permeable-Phenotype (%) [1]: 1.19% and 0.84%
Population Mitochondria Different-Phenotype (%) [1]: 0% and 5.88%
Population Mitotic Cells (%) [1]: 52.17% and 56.52%
Population Normal (%) [1]: 100%
Population Pyknosed Nuclei (%) [1]: 9.77% and 15.44%
Population Tubulin-Different-Phenotype (%) [1]: 0.95% and 0.84%
Population Apoptotic (%) [2]: 43.9% and 26.67%
Population Healthy Nuclei (%) [2]: 86.92% and 80.49%
Population Hoechst High Intensity Objects (%) [2]: 0%
Population Membrane Permeable-Phenotype (%) [2]: 0% and 3.64%
Population Mitochondria Different-Phenotype (%) [2]: 0% and 2.42%
Population Mitotic Cells (%) [2]: 56.1% and 73.33%
Population Normal (%) [2]: 100%
Population Pyknosed Nuclei (%) [2]: 11.17% and 7.32%
Population Tubulin-Different-Phenotype (%) [2]: 0.31% and 0%
Total Cell Count [2]: 367 and 205
Population Apoptotic (%) [3]: 38.46% and 52.38%
Population Fragmented Nuclei (%) [3]: 0.82% and 3.3%
Population Healthy Nuclei (%) [3]: 90.7% and 85.16%
Population Hoechst High Intensity Objects (%) [3]: 0%
Population Membrane Permeable-Phenotype (%) [3]: 0.9% and 3.87%
Population Mitochondria Different-Phenotype (%) [3]: 0% and 2.58%
Population Mitotic Cells (%) [3]: 61.54% and 47.62%
Population Normal (%) [3]: 100%
Population Pyknosed Nuclei (%) [3]: 8.48% and 11.54%
Population Tubulin-Different-Phenotype (%) [3]: 1.62% and 1.29%
Population Apoptotic (%) [4]: 49.09% and 33.33%
Population Fragmented Nuclei (%) [4]: 1.8% and 9.69%
Population Healthy Nuclei (%) [4]: 87.17% and 84.5%
Population Hoechst High Intensity Objects (%) [4]: 0%
Population Membrane Permeable-Phenotype (%) [4]: 0.46% and 1.38%
Population Mitochondria Different-Phenotype (%) [4]: 0% and 1.38%
Population Mitotic Cells (%) [4]: 50.91% and 66.67%
Population Normal (%) [4]: 100%
Population Pyknosed Nuclei (%) [4]: 11.02% and 5.81%
Population Tubulin-Different-Phenotype (%) [4]: 0.92% and 0.46%
Total Cell Count [4]: 499 and 258
Population Apoptotic (%) [5]: 46.46% and 70.83%
Population Fragmented Nuclei (%) [5]: 2.55% and 2.93%
Population Healthy Nuclei (%) [5]: 88.73% and 89.25%
Population Hoechst High Intensity Objects (%) [5]: 0%
Population Membrane Permeable-Phenotype (%) [5]: 0.6% and 3.28%
Population Mitochondria Different-Phenotype (%) [5]: 0% and 2.55%
Population Mitotic Cells (%) [5]: 53.54% and 29.17%
Population Normal (%) [5]: 100%
Population Pyknosed Nuclei (%) [5]: 8.71% and 7.82%
Population Tubulin-Different-Phenotype (%) [5]: 0.4% and 1.82%
Population Apoptotic (%) [6]: 37.84% and 47.83%
Population Fragmented Nuclei (%) [6]: 3.52% and 4.86%
Population Healthy Nuclei (%) [6]: 85.01% and 83.38%
Population Hoechst High Intensity Objects (%) [6]: 0%
Population Membrane Permeable-Phenotype (%) [6]: 1.09% and 0.92%
Population Mitochondria Different-Phenotype (%) [6]: 0% and 1.84%
Population Mitotic Cells (%) [6]: 62.16% and 52.17%
Population Normal (%) [6]: 100%
Population Pyknosed Nuclei (%) [6]: 11.48% and 11.76%
Population Tubulin-Different-Phenotype (%) [6]: 1.09% and 0%
Total Cell Count [6]: 967 and 391
